Bioassay records: PubChem, The Scripps Research Institute Molecular Screening Center
Compounds with a hit are over-represented: about 2.8% of the library has one in this group of screens.
ARFGAP1 inhibitor – inhibitors of rat ARFGAP1 GAP activity, primary screen, biochemical, fluorescence polarization, GDP tracer; Arfgap1-stimulated ARF1 GTP hydrolysis, GDP FP detection; inhibition, % at 16.5 µM; hit rate 0.26% among 360,000; AID 651572, 2012;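 active means inhibition above a per-plate limit, mean inhibition of low control wells plus 3 SD, cut at about 25% in these data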;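 further: 0% = DMSO wells with enzyme and 100% = wells lacking Arfgap1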
Target sequence (Q62848 1-136 limits assumed): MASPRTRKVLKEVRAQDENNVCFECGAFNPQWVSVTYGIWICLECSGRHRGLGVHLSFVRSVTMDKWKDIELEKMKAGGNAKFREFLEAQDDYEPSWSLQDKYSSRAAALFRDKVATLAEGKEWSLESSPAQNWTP
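Material: rat Arfgap1 GAP domain (His6, aa 1-136), purified enzyme. Also added: human ARF1(Δ1-17)-GTP substrate. Compound dosing: 16.5 µM single point, 1.26% DMSO. Timing: enzyme reaction 120 min at 25 °C after 20 min preincubation. Signal: GDP detection by fluorescence polarization. Read-out basis: percent inhibition of GAP-stimulated GDP formation, scaled between DMSO and no-Arfgap1 medians.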
PAFAH2 FP inh – PAFAH2 enzyme inhibitors, primary screen, biochemical, fluorescence polarization, human. Platelet-activating factor acetylhydrolase 2, cytoplasmic (Homo sapiens), Q99487. recombinant PAFAH2, FP-rhodamine activity probe. inhibition, % at 3.39 µM. hit rate 0.99% among 340,000;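 active means inhibition above the mean over all tested compounds plus 3 SD, cut at about 30% in these data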;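 further: inhibitors block probe labeling of enzyme so polarization drops; 0% = enzyme with DMSO and 100% = wells lacking PAFAH2 protein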
ASAP1 GAP inh – inhibitors of human ASAP1 ArfGAP activity, primary screen, biochemical, fluorescence polarization; Arf-GAP with SH3 domain, ANK repeat and PH domain-containing protein 1 (Homo sapiens), …; ASAP1-stimulated ARF1 GTP hydrolysis, GDP FP detection; inhibition, % at 16.5 µM; hit rate 0.19% among 360,000; AID 624377, 2012; in the data active means inhibition above about 25%;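 further: 0% = vehicle with enzyme and substrate and 100% = no enzyme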
PAFAH1B3 FP inh – PAFAH1B3 enzyme inhibitors, primary screen, biochemical, fluorescence polarization, human; Platelet-activating factor acetylhydrolase IB subunit alpha1 (Homo sapiens), Q15102; recombinant PAFAH1B3, FP-rhodamine probe; inhibition, % at 3.39 µM; hit rate 0.28% among 340,000; AID 492972, 2010;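 active means inhibition above the screen-wide average of all tested compounds plus 3 SD, cut at about 25% in these data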;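 further: 0% = enzyme with DMSO only and 100% = wells lacking PAFAH1B3 protein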
Target sequence (Q15102 whole entry, looked up): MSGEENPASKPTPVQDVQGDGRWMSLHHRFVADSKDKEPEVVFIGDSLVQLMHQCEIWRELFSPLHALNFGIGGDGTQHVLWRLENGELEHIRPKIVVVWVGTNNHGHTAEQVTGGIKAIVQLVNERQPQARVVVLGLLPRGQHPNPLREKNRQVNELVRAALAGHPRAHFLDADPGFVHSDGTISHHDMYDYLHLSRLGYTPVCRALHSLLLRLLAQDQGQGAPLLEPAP
pPAFAH FP inh – pPAFAH enzyme inhibitors, primary screen, biochemical, fluorescence polarization, human; Platelet-activating factor acetylhydrolase (Homo sapiens), Q13093; recombinant pPAFAH, FP-rhodamine probe fluorescence polarization; inhibition, % at 3.39 µM; hit rate 1.5% among 330,000; AID 463082, 2010;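 active means inhibition above the mean inhibition across the screen plus 3 SD, cut at about 25% in these data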;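 further: inhibitors block binding of the rhodamine activity-based probe so polarization drops; 0% = enzyme with DMSO and 100% = wells lacking pPAFAH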
PAFAH1B2 FP inh – PAFAH1B2 enzyme inhibitors, primary screen, biochemical, fluorescence polarization, human. Platelet-activating factor acetylhydrolase IB subunit alpha2 (Homo sapiens), P68402. recombinant PAFAH1B2, FP-rhodamine activity probe. inhibition, % at 3.39 µM. hit rate 1.2% among 340,000;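 active means inhibition above the mean of all tested compounds plus 3 SD, cut at about 24% in these data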;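 further: 0% = enzyme with DMSO and 100% = wells lacking PAFAH1B2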
Target sequence (P68402 whole entry, looked up): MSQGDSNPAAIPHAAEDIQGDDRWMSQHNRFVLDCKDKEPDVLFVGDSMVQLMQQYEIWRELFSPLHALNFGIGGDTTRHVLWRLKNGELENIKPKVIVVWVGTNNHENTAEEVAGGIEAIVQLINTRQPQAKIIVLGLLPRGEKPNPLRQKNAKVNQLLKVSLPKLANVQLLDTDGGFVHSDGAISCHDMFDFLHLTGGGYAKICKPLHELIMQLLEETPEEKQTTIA
* hit, by the source's call; . = no result given.

SMILES	ARFGAP1 inhibitor	PAFAH2 FP inh	ASAP1 GAP inh	PAFAH1B3 FP inh	pPAFAH FP inh	PAFAH1B2 FP inh
COCCCN(C(=O)C1=COCCO1)c1c(N)n(Cc2ccccc2)c(=O)[nH]c1=O	6	.	-6	.	.	.
O=C1c2ccccc2C(c2nnnn2-c2ccc3c(c2)OCCO3)N1CCOc1ccccc1 (stereo unspecified)	-7	.	-15	.	.	.
CCN(c1ccccc1)S(=O)(=O)c1ccc(C(=O)N2CCN(c3ccccc3F)CC2)cc1	3	.	-10	.	.	.
Cc1ccc(Nc2ncccc2C(=O)NCc2cccs2)c(C)c1	24	11	7	3	4	6
CC1(C(=O)NS(=O)(=O)C2CC2)CCN(C(=O)c2cc(F)cc(F)c2)C1 (stereo unspecified)	13	.	10	.	.	.
CC(=O)N1CCC(C(=O)Nc2ccc(S(=O)(=O)N3CCC(C)CC3)cc2)CC1	-4	8	-26	-2	-1	29*
CCN(CC)C(=O)COC(=O)c1cc(-c2ccco2)nc2ccccc12	-9	17	3	8	.	3
COCCN(C(=O)c1ccc(C#N)cc1)c1c(N)n(Cc2ccccc2)c(=O)[nH]c1=O	1	5	1	2	2	6
CNC(=O)c1ccsc1NC(=O)C1CCN(S(=O)(=O)c2ccc(Cl)s2)CC1	8	1	2	5	4	27*
Cc1ccccc1CS(=O)(=O)Cc1ccc(C(=O)NCc2ccco2)o1	10	-3	9	1	25*	2
Cc1ccc(C)c(NCCCCC(=O)O)c1	2	.	3	.	.	.
CCOc1cccc(C(=O)Nc2ccccc2C(=O)N2CCN(C)CC2)c1	4	-2	3	9	-8	-2
CC(=O)c1cccc(NC(=O)NCCc2c[nH]c3ccccc23)c1	-5	0	1	6	-1	4
COc1cc(/C=N/NC(=O)c2cc(-c3ccccc3)sc2N)cc(OC)c1OC	12	.	2	.	26*	.
CCOCC(=O)Nc1ccc(S(=O)(=O)NCC2CCCO2)cc1 (stereo unspecified)	-5	1	-5	7	-5	3
Cc1snc(SCc2ccc(Cl)cc2)c1C#N	-10	-2	-4	3	8	28*
O=C(/C=C/c1ccc(Cl)c(C(F)(F)F)c1)N1CCN(c2ccccn2)CC1	-11	40*	1	3	29*	2
O=C(NCCc1ccc(Cl)cc1)c1cc2ccccn2n1	3	1	-8	6	0	30*
CC(C)(C)NC(=O)COC(=O)/C=C/c1ccccc1[N+](=O)[O-]	6	29	-3	5	32*	0
CC1(C(=O)NCCC#N)CCN1C(=O)C1(c2ccccc2)CC1 (stereo unspecified)	6	.	11	.	.	.
O=C(Cc1ccccc1)N/N=C/c1cc(Br)c(Br)o1	18	0	27*	8	0	-4
O=C(CNc1cccc([N+](=O)[O-])c1)N1CCN(S(=O)(=O)c2ccc(Cl)cc2)CC1	14	6	1	5	.	24*
CC1CCC(NC(=O)c2ccc3c(c2)OCO3)CC1 (stereo unspecified)	13	13	6	-5	1	6
O=C(NCC(=O)N1CCN(c2ccc(C(F)(F)F)cn2)CC1)c1ccc(Br)o1	2	6	7	2	1	-1
Cc1cccc(-c2nc3sc(C)cc3c(=O)o2)c1	3	74*	9	-6	33*	-5
SMILES	ARFGAP1 inhibitor	PAFAH2 FP inh	ASAP1 GAP inh	PAFAH1B3 FP inh	pPAFAH FP inh	PAFAH1B2 FP inh
COC(=O)c1c(NC(=O)C2C3CCC(O3)C2C(=O)O)sc2c1CCCCCC2 (stereo unspecified)	-4	7	-1	8	6	50*
CC(C)NC(=O)COC(=O)c1ccc(Oc2ccccc2)cc1	5	67*	-11	7	26*	4
CC(C)C(=O)N1CCC1(C)C(=O)Nc1cccc(Oc2ccccc2)c1 (stereo unspecified)	6	.	0	.	.	.
Cc1c(C(=O)O)sc(S(=O)(=O)N2CCN(C(=O)CC(C)c3ccccc3)CC2)c1C(=O)O (stereo unspecified)	-4	-3	3	9	.	9
O=C1NC(=O)/C(=C\c2ccccc2Oc2ccc(F)c(F)c2)S1	3	-4	-17	-11	8	26*
CC(Oc1ccccc1)C(=O)OCC(=O)NC(=O)NC1CCCCC1 (stereo unspecified)	15	2	-6	-4	6	2
Cc1ccc(S(=O)(=O)N/N=C/c2cccn2-c2ccc(Cl)cc2)cc1	8	0	0	3	5	54*
C=CCOc1ccc(/C=C/C(=O)OCC(=O)NCCCc2ccccc2)cc1	-8	17	-2	-4	9	0
C/C(=N\OCC(=O)Nc1cc(C)cc(C)c1)c1ccc2c(c1)OCCO2	3	0	7	0	2	1
O=S(=O)(NC(CO)Cc1ccccc1)c1ccc(Br)cc1F (stereo unspecified)	-5	1	-3	3	.	29*
O=C(COC(=O)Cc1ccc(Cl)cc1)Nc1ccc(OC(F)F)cc1	4	-2	-6	-5	29*	-1
CCOc1ccc2[nH]c(=O)c(CN(Cc3nnnn3Cc3ccco3)C3CCCCC3)cc2c1	-2	8	-17	8	1	2
COc1ccccc1C(=O)NCCC(=O)NCC1CCCO1 (stereo unspecified)	5	9	-5	4	-1	-1
COc1ccccc1CC(=O)NCCN1CCCCC1	2	0	11	2	4	2
O=C(CC1S/C(=N\S(=O)(=O)c2ccccc2)N(c2ccccc2)C1=O)Nc1ccc(F)cc1 (stereo unspecified)	2	-1	0	0	0	7
Cc1ccc(SC(C)c2nc(-c3cccnc3)no2)cc1 (stereo unspecified)	0	0	4	8	-2	27*
COc1ccc(NC(=O)COC(=O)CC2CC3CCC2C3)c([N+](=O)[O-])c1 (stereo unspecified)	6	54*	-6	3	33*	7
